This is a sample that favours compounds with a hit; in the whole collection about 1.3% have one here.
PfG6PD inh = PfG6PD (Plasmodium falciparum) enzyme inhibition; PfGluPho enzyme, NADPH resazurin-diaphorase fluorescence; inhibition, % at 20 µM; 350,000 tested, 0.78% active; AID 504690;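 active means inhibition reaching at least a set limit at 20 µM in the primary screen, cut at about 59% in these data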;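 further: 0% = DMSO wells with substrate and 100% = DMSO wells lacking glucose-6-phosphate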
Tb hexokinase = blocks Trypanosoma brucei hexokinase 1 activity. inhibition, % at 10 µM. 220,000 tested, 0.11% active. recombinant TbHK1, G6PDH-coupled NADH A340;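 active means inhibition of 50% or more in the single-dose primary screen; inactive means inhibition below 50%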
HKDC1 inhibitor = blocks human hexokinase HKDC1 activity | recombinant HKDC1, G6PDH/diaphorase resazurin coupled fluorescence | inhibition, % at 20 µM | 340,000 tested, 0.16% active;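 active means inhibition above about 35% when tested at 20 µM, limit read from the data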;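 further: plate controls were DMSO wells with enzyme for no effect and DMSO wells lacking enzyme for full effect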
Target sequence (Q2TB90 whole entry, looked up): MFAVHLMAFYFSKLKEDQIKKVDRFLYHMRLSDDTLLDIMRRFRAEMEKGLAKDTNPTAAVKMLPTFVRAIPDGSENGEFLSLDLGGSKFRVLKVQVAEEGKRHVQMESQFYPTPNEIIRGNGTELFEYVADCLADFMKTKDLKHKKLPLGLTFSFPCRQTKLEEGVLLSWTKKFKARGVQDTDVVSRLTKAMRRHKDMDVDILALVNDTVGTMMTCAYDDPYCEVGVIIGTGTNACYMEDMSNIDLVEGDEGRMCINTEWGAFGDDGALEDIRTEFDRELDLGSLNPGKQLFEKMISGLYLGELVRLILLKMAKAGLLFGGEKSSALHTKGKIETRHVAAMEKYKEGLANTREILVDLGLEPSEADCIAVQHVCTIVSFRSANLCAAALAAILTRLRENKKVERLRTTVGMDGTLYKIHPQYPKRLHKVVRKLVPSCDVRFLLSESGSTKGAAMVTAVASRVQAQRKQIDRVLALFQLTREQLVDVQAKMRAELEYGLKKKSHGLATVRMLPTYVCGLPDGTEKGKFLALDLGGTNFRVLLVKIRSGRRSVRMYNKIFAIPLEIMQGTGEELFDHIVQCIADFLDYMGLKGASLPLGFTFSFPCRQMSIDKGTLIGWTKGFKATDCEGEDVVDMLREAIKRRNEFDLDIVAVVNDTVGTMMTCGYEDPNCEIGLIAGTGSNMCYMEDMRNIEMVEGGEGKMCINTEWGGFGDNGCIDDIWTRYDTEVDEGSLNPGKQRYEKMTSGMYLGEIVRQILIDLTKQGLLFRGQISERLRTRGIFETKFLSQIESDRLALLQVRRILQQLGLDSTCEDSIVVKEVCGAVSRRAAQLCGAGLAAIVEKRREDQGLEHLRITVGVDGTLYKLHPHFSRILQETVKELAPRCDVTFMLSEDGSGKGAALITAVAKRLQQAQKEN
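System: Recombinant HKDC1 hexokinase | Amount: HKDC1 at 5 µg/mL | Reagent: Glucose with 1 mM ATP | Doses: Single 20 µM dose | Incubation: Reaction time 90 min, room temperature, protected from light | Signal: Coupled resazurin fluorescence, excitation 525 nm, emission 613 nm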
Diaph act CS = diaphorase activation or chemical reduction counter-screen; 190,000 tested, 0.005% active; activation factor at 20 µM; Diaphorase/resazurin coupled assay, resorufin fluorescence, 16 min; hits give high values; 1 = vehicle wells, 0 = NADH-free wells; AID 1229;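 active means diaphorase activity raised at least twofold by the compound at 20 µM; inactive means activation factor below 2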
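Material: purified diaphorase enzyme from Clostridium kluyveri; Also added: 0.114 mM NADH and 0.1 mM resazurin, final amounts; Doses: single compound dose of 20 µM, 1% DMSO final; Times: 16 min enzyme reaction, ambient temperature; Detection: resorufin fluorescence, excitation 544 nm, emission 590 nm; Measure: increased resorufin signal from activators or reducing compounds.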
G6PDH counter = counter-screen for G6PDH assay hits: L. mesenteroides G6PDH inhibition; Purified L. mesenteroides G6PDH, diaphorase/resazurin coupled fluorescence, 45 min; inhibition, % at 5 µM; 200,000 tested, 0.12% active; in the data active means inhibition above about 50%
Diaph inh CS = counter-screen for diaphorase-based assays: diaphorase inhibitors and chemical oxidizers; diaphorase resazurin-to-resorufin fluorescence, NADH, 16 min; bacterial (C. kluyveri) enzyme, not human; inhibition, % at 20 µM; 190,000 tested, 0.69% active; AID 1217;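 active means primary screen inhibition at 20 µM above a set limit, cut at about 50% in these data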;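 further: plate controls were DMSO with full reaction for no effect and wells lacking NADH for full effect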
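controls = No-NADH positive control and DMSO neutral control | system = Clostridium kluyveri diaphorase enzyme | timing = reaction incubation of 16 min at room temperature | signal = resorufin fluorescence 544/590 nm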
PfGluPho conf = PfG6PD inhibition, single-dose confirmed. recombinant PfGluPho, NADPH-diaphorase-resazurin fluorescence. inhibition, % at 20 µM. AID 504753. 2,400 tested, 34% active. shares compounds with PfG6PD inh;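 active means inhibition of at least 50% at 20 µM in any single replicate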;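 further: 0% = DMSO with substrate and 100% = DMSO lacking glucose-6-phosphate substrate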
Diaph ctr 10uM = counter-screen for P. falciparum G6PD inhibitors: diaphorase inhibitors, oxidizers. shares compounds with PfG6PD inh. inhibition, % at 20 µM. AID 504862. diaphorase-coupled resazurin reduction, fluorescence, NADPH 10 uM. 820 tested, 39% active;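 active means average inhibition reaching 50% or more with the compound at 20 µM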;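 further: resorufin red fluorescence formed as diaphorase reduces resazurin using NADPH; 0% = DMSO with enzyme and 100% = DMSO without enzyme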
Diaph ctr 30uM = counter-screen for P. falciparum G6PD inhibitors: diaphorase inhibitors, oxidizers. shares compounds with PfG6PD inh. Diaphorase/resazurin coupled assay, resorufin fluorescence, 30 uM NADPH. inhibition, % at 20 µM. 820 tested, 29% active;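 active means inhibition averaging 50% or more, tested at 20 µM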;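 further: 0% = DMSO with enzyme and 100% = DMSO wells lacking diaphorase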
Numbers without * were called inactive; nt = not tested or not shown.

SMILES	PfG6PD inh	Tb hexokinase	HKDC1 inhibitor	Diaph act CS	G6PDH counter	Diaph inh CS	PfGluPho conf	others
Cn1cc(-c2ccccc2C(N)=O)c(=O)c2cc(Cl)ccc21	13	-10	-2	1	1	4	nt
CC1(OC(=O)C2CCCC2)C(=O)C=C2C=C(c3ccsc3)N(Cc3ccccc3)C=C2C1=O (stereo not given)	50	-9	28	nt	nt	nt	nt
Cc1ccc(S(=O)(=O)Nc2ccccc2C(=O)Nc2nc(-c3ccc(F)cc3)cs2)cc1	-18	23	23	0.9	13	13	nt
COc1ccccc1C(=O)Nc1nnc(S(=O)(=O)N2CCOCC2)s1	-5	nt	1	nt	nt	nt	nt
Cn1cc([N+](=O)[O-])c(C(=O)n2cccn2)n1	-8	-3	-6	nt	nt	nt	nt
Nc1ccc2nc(-c3ccccc3)c(-c3ccccc3)nc2c1	79*	nt	9	nt	nt	nt	-1
O=C(CNC(=O)c1ccco1)OCC(=O)c1ccc([N+](=O)[O-])cc1	63*	nt	-1	nt	nt	nt	66*	Diaph ctr 10uM=-5;Diaph ctr 30uM=-4
Cc1cc(C)c2nc3sc(C(=O)N4CCOCC4)c(N)c3cc2c1	65*	-18	-2	nt	nt	nt	24
Clc1ccc(Cl)c(-c2nn3c(COc4ccccc4)nnc3s2)c1	60*	2	-19	1	-25	3	36
Cc1nn(CC(=O)Nc2ccc(Cl)c(S(=O)(=O)N(C)C)c2)c(C)c1[N+](=O)[O-]	1	4	-7	0.9	1	14	nt
O=C(CSc1nnc(Cc2ccccc2)o1)c1cc(F)ccc1F	3	-4	6	0.9	1	7	nt
O=C(Nc1sc2c(c1C(=O)O)CCC2)c1ccc(F)cc1	91*	-6	-3	0.9	-4	11	54*	Diaph ctr 10uM=42;Diaph ctr 30uM=39
Cc1cccc(Nc2n[nH]c(=S)s2)c1C	55	-3	20	0.7	-1	26	nt
CC(C)N1CCN(S(=O)(=O)c2ccccc2)c2ccccc21	95*	nt	4	nt	nt	nt	38
Cc1onc(-c2ccccc2)c1C(=O)N(Cc1ccco1)Cc1cccs1	83*	9	0	1	-4	-2	39
Nc1nc(-c2ccc(Br)cc2)cs1	5	3	3	0.8	1	17	nt
Cc1ccc(NC(=O)c2cc(C)n(-c3cccc(C)c3)c2C)cc1	82*	1	-8	0.8	-12	20	32
CCc1nc2ccccc2c(C(=O)Nc2ccc(F)cc2)c1C	16	nt	-5	nt	nt	nt	nt
Cn1cc(Cl)c(C(=O)OCC(=O)c2ccccc2)n1	11	nt	-8	nt	nt	nt	nt
COc1ccc(NC(=O)C2C(=O)N(CCO)C3(C)CC2c2ccccc2O3)cc1 (stereo not given)	69*	2	-3	0.9	3	11	18
CC1Cc2cc(S(=O)(=O)N3CCC(C(=O)Nc4ccccn4)CC3)ccc2N1C(=O)C1CCC1 (stereo not given)	-14	nt	-3	nt	nt	nt	nt
O=S(=O)(c1ccccc1)N1CCNc2ccccc21	23	nt	-1	nt	nt	nt	nt
CCc1c(C)sc(NC(=O)C2CCCCC2C(=O)O)c1C(N)=O (stereo not given)	74*	4	-4	0.9	1	10	32
COc1ccc(-c2nn3c(COc4ccccc4)nnc3s2)cc1OC	-5	-1	11	0.7	5	26	nt
CC1(C)CN(c2ccccc2)N(C(=O)c2ccc(C#N)cc2)C1=O	95*	2	14	1	4	0	68*	Diaph ctr 10uM=1;Diaph ctr 30uM=1
SMILES	PfG6PD inh	Tb hexokinase	HKDC1 inhibitor	Diaph act CS	G6PDH counter	Diaph inh CS	PfGluPho conf	others
Cc1[nH]c2ccccc2c1/C=N/NC(=O)c1cccc(S(=O)(=O)Nc2ccccc2Cl)c1	83*	-17	3	0.8	-21	20	68*	Diaph ctr 10uM=65*;Diaph ctr 30uM=48
CCOc1ccc(Cl)cc1/C=N/NC(=O)CNC(=O)c1ccccc1	118*	-13	-5	0.9	-3	8	92*	Diaph ctr 10uM=93*;Diaph ctr 30uM=85*
CCN1C(=O)[C@@H]2[C@@H](c3ccc(-c4ccc(OC)cc4)c(OC)c3)N3CCCC[C@@]3(C(=O)OC)[C@@H]2C1=O	14	nt	2	nt	nt	nt	nt
CCCCCC(=O)Nc1cc(S(=O)(=O)N2CCCCC2)ccc1N1CCCCC1	19	nt	1	nt	nt	nt	nt
COc1ccc(NC(C)=O)cc1S(=O)(=O)NC(C)c1ccc(-n2ccnc2)cc1 (stereo not given)	4	nt	1	nt	nt	nt	nt
COC(=O)c1ccc([C@H](NC(=O)c2ccco2)[C@]2(C)C[C@H]2C2CCCCC2)cc1	2	nt	-1	nt	nt	nt	nt
O=C(Nc1nc(=S)ss1)c1c(F)cccc1F	62*	-12	-10	1	5	2	11
CCn1nnnc1SCC(=O)NC1Cc2ccccc2C1	8	-6	-2	nt	nt	nt	nt
O=C(CN1C(=O)C2CC=CCC2C1=O)Nc1ccc(Br)cc1 (stereo not given)	1	nt	-8	nt	nt	nt	nt
NC(=S)N/N=C\c1ccccc1OCc1ccccc1	16	-17	-6	0.8	-2	22	nt
CC(C)S(=O)(=O)c1csc(NC(=O)Nc2cc(Cl)ccc2Cl)c1Cl	86*	2	3	nt	nt	nt	4
Cc1cc(C)c2c(=O)n(CC(=O)Nc3ccc(Cl)cc3)sc2n1	112*	34	3	nt	nt	nt	96*	Diaph ctr 10uM=-18;Diaph ctr 30uM=5
C/C(Cn1nnc([N+](=O)[O-])n1)=N\NC(=O)c1ccc(O)cc1O	49	-11	8	0.8	8	18	67*	Diaph ctr 10uM=23;Diaph ctr 30uM=31
S=c1cnc2ccccc2[nH]1	64*	-3	-13	0.9	10	9	4
O=S(=O)(Nc1cc(Sc2cccc3cccnc23)c(O)c2ccccc12)c1ccccc1	nt	6	nt	0.7	20	31	nt
CC1=CN2C(=N)/C(=C/c3ccc([N+](=O)[O-])o3)C(=O)N=C2S1	59*	-3	1	0.5	-28	50	73*	Diaph ctr 10uM=26;Diaph ctr 30uM=35
O=C(NCc1ccco1)c1ccc(-c2csnn2)cc1	5	-1	-2	nt	nt	nt	nt
Nc1nc(N2CCCCC2)c(C=O)c(N2CCCCC2)n1	-11	-5	5	1	12	4	nt
C=CCn1c(N)c(C(=O)NCC2CCCO2)sc1=S (stereo not given)	20	-27	-8	1	16	1	nt
Cc1ccc(S(=O)c2ccc([N+](=O)[O-])c3nonc23)cc1 (stereo not given)	117*	nt	nt	nt	nt	nt	103*	Diaph ctr 10uM=11;Diaph ctr 30uM=11
Cc1ccc2nc(/C(C#N)=C\c3ccc(N4CCOCC4)o3)[nH]c2c1	25	-13	11	0.6	15	36	nt
O=c1ccn(-c2cccc(C(F)(F)F)c2)nc1-c1ccn(-c2cccc(Cl)c2)n1	87*	-10	1	0.8	2	19	67*	Diaph ctr 10uM=61*;Diaph ctr 30uM=57*
CCCCNC1=CC(=O)C(NCCCC)=CC1=O	62*	nt	27	nt	nt	nt	-3

Source: PubChem BioAssay (several laboratories)
